Screening data from PubChem BioAssay.
ABCB6 inh MLPCN: blocks the human ABCB6 transporter | Q9NP58 | K562-ABCB6 porphyrin accumulation, flow cytometry, 1 h; hits give low values | fluorescence ratio to DMSO, % at 10 µM | hit rate 0.19% among 360,000 | AID 602162;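 active = fluorescence ratio to DMSO below 75%, the collection mean minus 3 SD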;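 note: signal is porphyrin accumulated inside mitochondria; 100% equals median channel fluorescence of DMSO control wells; lower ratio means ABCB6 inhibition with less porphyrin fluorescence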
STAT3 act: increases IL-6 driven STAT3 reporter signal. U3A cells, IL-6 STAT3-luciferase reporter, luminescence; 100% = signal with IL-6 EC80 alone. activation (% of control), % at 5.6 µM. hit rate 0.91% among 190,000. AID 871;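 active = activation above the screen-wide mean of compound activation plus 3 SD, cut at about 130% in these data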;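 note: 0% = background luminescence of wells with medium and substrate only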
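Material: human U3A cells carrying STAT3-luciferase construct. Measured by: reporter luminescence signal. Timing: compound 1 h, then IL-6 6 h at 37 °C.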
FXN GAA850 act: activators of GAA850 frataxin (FXN) promoter | hit rate 0.56% among 360,000 | activation, % at 6 µM | HEK293 lucGAA850 FXN promoter luciferase reporter, 24 h; percent of 10 µM SAHA response;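 active = activation above the average of all compounds screened plus 3 SD, cutoff fixed separately per campaign, cut at about 7.5% in these data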;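 note: 0% = DMSO wells and 100% = 10 µM SAHA wells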
AHR activator: human AHR activation; activation, % at 5 µM; hit rate 2.5% among 320,000; AHR-responsive luciferase reporter cells, luminescence; in the data active = activation above about 47%;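 note: 0% = vehicle wells and 100% = reference agonist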
Starred values were filed as active, the others as inactive; ? = inconclusive; . = no result given. A selection: hits, their analogues and other compounds. The true share with any hit is near 3.3%.

SMILES | ABCB6 inh MLPCN | STAT3 act | FXN GAA850 act | AHR activator
COc1ccc(NC(=O)c2c(N)no[n+]2[O-])c(OC)c1 | 94 | 85 | 0 | 61*
O=C(CSc1nc2c(c(=O)[nH]1)CCC2)Nc1ccc(F)cc1 | 98 | . | 1 | 3
Clc1ccc(-n2ncc3c(NCC4CCCO4)ncnc32)cc1 (stereo not given) | 96 | 85 | -1 | -10
O=C(Nc1ccc(Br)cc1)c1cccc(S(=O)(=O)Nc2ccccn2)c1 | 89 | . | -2 | 61*
N#C/C(=C\c1ccc(-c2ccc(C(=O)O)cc2)o1)C(=O)Nc1ccc(F)cc1 | 97 | . | 0 | 77*
CC1(C(=O)NS(=O)(=O)c2cccc(Cl)c2)CCN1C(=O)CCc1ccccc1 (stereo not given) | 97 | . | 1 | .
CCOCC(=O)Nc1c(C(=O)Nc2ccc3c(c2)OCCO3)oc2ccccc12 | 99 | 100 | 4 | 65*
COc1ccc(CCNC(=O)c2ccccc2NC(=O)CN2CCN(c3ccccc3O)CC2)cc1 | 94 | . | -5 | .
CCCCCC(=O)Nc1ccc(S(=O)(=O)Nc2cc(OC)nc(OC)n2)cc1 | 101 | . | -2 | .
Cc1ccc(-c2c(C(=O)N3CCOCC3)oc(=O)c3ccccc23)cc1 | 100 | 101 | -2 | 1
C=CCn1c(SCC(=O)N(CC)C2CCS(=O)(=O)C2)nc2cc(C(=O)O)ccc2c1=O (stereo not given) | 103 | . | 2 | 0
COc1ccccc1/C=N\N=C(\N)c1ccccn1 | 106 | 94 | 2 | 71*
Cn1ncc([N+](=O)[O-])c1C(=O)Nc1ccc(-c2ccccc2)cc1 | 95 | . | 1 | 73*
CC1CC(=O)Nc2ccccc2N1S(=O)(=O)c1ccc(F)cc1F (stereo not given) | 101 | . | 1 | 1
COc1cccc(CCN2C(=O)C(=O)N([C@@H](CNCc3ccccc3)Cc3ccccc3F)C[C@@H]2C(C)(C)C)c1 | . | . | . | 8
N#CCc1nn(-c2ccc(Cl)cc2)c(N)c1C#N | 108 | 106 | 1 | 64*
COc1ccc(NC(=O)CSc2nc3c([nH]c4ccccc43)c(=O)n2C)cc1 | 102 | 135* | -1 | 20
N=c1n(CCN2CCCCC2)c2ccccc2n1CC(=O)c1cccs1 | 98 | . | 1 | 33
O=C(CN1CCCc2ccccc21)Nc1cc(S(=O)(=O)N2CCCC2)ccc1Cl | 96 | . | 0 | 10
O=C1CCn2nc(-c3ccc(Cl)cc3)cc2N1 | 94 | 111 | 3 | 48*
Nc1c(C(=O)N/N=C/c2cccnc2)cnn1-c1ccccc1 | 98 | 110 | 1 | 51*
CCSc1nnc(NC(=O)c2ccc3ccccc3n2)s1 | 118 | 125 | 6 | 64*
O=C(Nc1ccc2c(c1)OCCO2)c1ccc2ccccc2n1 | 100 | 130 | 4 | 52*
Cc1ccc(/C=C2\OC(=O)c3ccccc32)cc1 | 95 | 157* | 4 | 39
COc1ccccc1N1CCN(C2CCCN(Cc3cc(F)cc(F)c3)C2)CC1 (stereo not given) | 90 | . | 0 | 1
SMILES | ABCB6 inh MLPCN | STAT3 act | FXN GAA850 act | AHR activator
Cc1ccc(C(=O)N(CC(=O)NC2CCCC2)Cc2cccs2)s1 | 97 | 112 | 1 | 0
Cc1cc(Br)ccc1OCc1nnc(-c2ccccc2)o1 | 101 | . | 5 | .
O=c1c2c(-c3cccs3)csc2ncn1-n1cccc1 | 100 | 136* | 0 | 3
Cc1ccc(C#N)c(SCC(=O)Nc2nccs2)n1 | 98 | 93 | 1 | 63*
COc1ccccc1-c1nc(C(N)=O)c2[nH]c(=O)n(-c3cccc(C)c3)c2n1 | 102 | 103 | 2 | 66*
O=C1CN(C(=O)CN2CCOCC2)C(c2ccccc2)c2cc(Br)ccc2N1 (stereo not given) | 97 | 108 | 0 | 57*
Cc1ccc(S(=O)(=O)N2CCOCC2)cc1N/N=C(\C#N)c1nc2ccccc2[nH]1 | 104 | 85 | 6 | 59*
CS(=O)(=O)Nc1ccc(-c2ccc(/C=C3\SC(N)=NC3=O)o2)cc1 | ? | . | 1 | 58*
COc1ccccc1C(=O)Nc1ccc2ccccc2c1 | 98 | . | 7 | 56*
CN(C)CCCOc1nc2c(c(=O)n(C)c(=O)n2C)n1C | 103 | 96 | 0 | 2
COc1ccc(CN2CCN(c3ncccn3)CC2)c(C)c1C | 97 | . | 1 | -1
Cn1nc(-c2ccc(Cl)cc2)c2cc(C(=O)N3CCCC3)sc21 | 103 | 107 | -5 | 50*
COc1cccc(Nc2nc(-c3ccc4c(c3)OCCO4)cs2)c1 | 115 | 110 | -2 | 72*
O=C(Nc1cccc2ccccc12)c1cccc(F)c1 | 100 | . | 2 | .
CC(=O)Nc1c(C(=O)c2ccccc2)oc2ccccc12 | 90 | 80 | 0 | 109*
Cc1ccc(-c2ocnc2C(=O)Nc2nc(C)cs2)cc1 | 95 | . | 4 | 68*
Cc1nc2ccccc2n1CC(=O)OCC(=O)NCc1ccccc1 | 96 | 101 | -1 | 4
COc1ccccc1CCn1c(N)cc(=O)[nH]c1=O | 98 | . | -1 | 53*
CCC1(CC)Cc2ccccc2-c2nc(-c3ccccc3)oc(=O)c21 | 70* | 101 | 2 | -3
COC(=O)c1c(-c2ccc(SC)cc2)sc2ccc(OC)cc12 | 100 | . | 4 | 18
Cc1ccnc(NC(=O)COc2ccc3c(c2)CCC3)c1 | 100 | . | 4 | 1
O=C(c1ccc([N+](=O)[O-])cc1[N+](=O)[O-])n1cnc2ccccc21 | 93 | 109 | 2 | 59*
CCCCCCCCSC1=CC(=O)C(OC)=C(OC)C1=O | 93 | . | 1 | .
O=[N+]([O-])c1ccccc1/C=C/C=N/n1c(-c2ccc(Cl)cc2)n[nH]c1=S | 94 | 102 | 2 | 60*
Cc1n[nH]c(=S)n1/N=C/c1ccc(-c2ccccc2[N+](=O)[O-])o1 | 109 | 107 | 3 | 60*
SMILES | ABCB6 inh MLPCN | STAT3 act | FXN GAA850 act | AHR activator
Cc1ccc(NC(=O)c2ccc(Cl)c(S(=O)(=O)NCc3ccco3)c2)c(O)c1 | 99 | . | 1 | 56*
CCOc1ccc2nc(N/C(N)=N/C(=S)Nc3ccc(C)c(C)c3)nc(C)c2c1 | 106 | 95 | 3 | 8
CN(C)c1ccc(NC(=O)CSc2nnc(-c3cnccn3)n2C)cc1 | 91 | . | -2 | 51*
CC1C/C(=C/c2ccco2)C(=O)/C(=C/c2ccco2)C1 (stereo not given) | . | 102 | . | 12
Cc1c(-c2nc(-c3ccc(C(F)(F)F)cc3)no2)n(C)oc1=O | 95 | . | 3 | 101*
O=C(NCc1cc(Cl)cc(Cl)c1)c1ccc2sc([C@@H]3O[C@H](CO)[C@H](O)[C@H](O)[C@H]3O)nc2c1 | 95 | . | 0 | .
CCc1ccc(C2c3[nH]c4ccccc4c3CCN2C(=O)CN2CCN(CC)CC2)cc1 (stereo not given) | 98 | 134* | -1 | 27
COc1ccccc1N1CCN(CC(=O)Nc2ccccc2C(=O)NCCc2ccccc2)CC1 | 98 | . | 1 | 63*
[O-][n+]1c2cc(C(F)(F)F)ccc2c2n1CCN=C2c1ccc(Cl)cc1 | 90 | . | 2 | 63*
CCC1Oc2ccc(C)cc2N(CC(=O)N2CCCC2)C1=O (stereo not given) | 100 | . | 0 | 6
Cc1ccc(C#N)c(SCc2cccc(Br)c2)n1 | 95 | . | 2 | -1
Cc1nnc(N/N=C\c2ccc(-c3ccccc3[N+](=O)[O-])o2)n1N | 98 | 127 | 1 | 61*
CCOc1cc(-c2sc(Nc3ccc(CC)cc3)n[n+]2-c2ccccc2)ccc1OC | 103 | . | -1 | 0
CCc1ccc(S(=O)(=O)Nc2cc(SCC(=O)O)c(O)c3ccccc23)cc1 | 99 | 109 | -1 | 53*
